FLuc inhib CS: inhibits firefly luciferase, flagging false hits in luciferase inhibition screens | inhibition, % at 10 µM | AID 1006 | P08659 | 200,000 tested, 1.5% active | ATPLite firefly luciferase biochemical luminescence, 10 min;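 active = inhibition above about 50% when tested at 10 µM, limit read from the data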
Target sequence (P08659 whole entry, looked up): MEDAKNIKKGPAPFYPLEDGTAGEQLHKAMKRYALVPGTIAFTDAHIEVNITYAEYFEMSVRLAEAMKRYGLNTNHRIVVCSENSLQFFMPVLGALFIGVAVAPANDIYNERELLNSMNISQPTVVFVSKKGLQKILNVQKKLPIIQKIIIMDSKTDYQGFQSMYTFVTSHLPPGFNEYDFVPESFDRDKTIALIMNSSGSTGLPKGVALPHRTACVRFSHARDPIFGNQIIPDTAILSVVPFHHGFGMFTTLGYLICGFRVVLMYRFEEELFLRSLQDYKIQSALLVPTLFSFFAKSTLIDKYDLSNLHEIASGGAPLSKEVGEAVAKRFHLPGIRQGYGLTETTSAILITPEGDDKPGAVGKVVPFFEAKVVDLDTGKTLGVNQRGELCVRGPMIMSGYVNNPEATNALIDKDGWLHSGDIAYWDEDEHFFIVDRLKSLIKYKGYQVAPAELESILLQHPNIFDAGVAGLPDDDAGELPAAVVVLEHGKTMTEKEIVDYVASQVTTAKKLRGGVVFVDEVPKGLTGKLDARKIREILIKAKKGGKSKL
PPC-1+TRAIL kill: kills PPC-1 cancer cells in the presence of TRAIL | PPC-1 cells + TRAIL, ATPLite viability luminescence | 220,000 tested, 0.41% active | cell killing (% activity), % at 4 µM or 5 µM;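 active = cell killing above 50% in the first pass at 4 µM, then a duplicate retest at 5 µM averaging 50% or more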;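 also: plate controls were cells with TRAIL plus DMSO for no effect and medium-only wells lacking cells for full effect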
C8 TRAIL sens: caspase-8 TRAIL sensitization; NB7+C8 cells + TRAIL, ATPlite viability luminescence; inhibition (viability loss, TRAIL sensitization), % at 10 µM; 360,000 tested, 1% active; AID 624354;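 active = compounds causing at least 50% loss of cell viability in the single-dose screen, relative to plate controls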
FLuc act counter: affects firefly luciferase, flagging false hits in luciferase stimulation screens | 200,000 tested, under 10 active | P08659 | ATPlite luciferase biochemical, luminescence, 10 min; 0 = ATP-free wells, 1 = DMSO control | activation factor at 10 µM | AID 1027;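 active = luciferase activation factor, scaled between plate controls, of at least 2 with compound at 10 µM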
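System: cell-free luciferase reagent; medium: PBS as buffer for the ATP substrate; doses: test compounds dosed from 2 mM stocks in 100% DMSO; incubation: 10 min, room temperature; measured by: luminescence from luciferase reaction; read-out: luciferase activation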
HSP90 inh: HSP90 refolding inhibition in rabbit reticulocyte lysate; luciferase refolding luminescence, 3 h; inhibition, % at 5.6 µM; 290,000 tested, 0.91% active; AID 1789;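 active = inhibition above the screen-wide mean plus 3 SD, computed separately per campaign, cut at about 16% in these data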;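 also: 0% = DMSO wells and 100% = 60 µM geldanamycin wells; inhibitors lower the luminescence because luciferase stays unfolded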
* hit, by the source's call; nt = not tested or not shown. Shown are actives, neighbours in structure and some others; about 2% of the full set was active somewhere.

SMILES	FLuc inhib CS	PPC-1+TRAIL kill	C8 TRAIL sens	FLuc act counter	HSP90 inh
O=c1c2c3c(sc2nc2n1N=C(c1cccs1)CS2)CCCC3	76*	78*	67*	0.2	5
Cc1ccn2c(C(C)O)nnc2c1 (stereo not drawn)	nt	nt	8	nt	nt
Clc1ccc2c(c1)C1OCCC1C(c1ccco1)N2 (stereo not drawn)	54*	20	21	0.5	-1
O=C(/C=C/Nc1ccccc1F)c1ccc(Br)cc1	80*	40	68*	0.2	-4
COc1ccc(OC)c(S(=O)(=O)Nc2cc3c4c(c2)C(C)C(=O)N4CCC3)c1 (stereo not drawn)	nt	nt	6	nt	nt
N#Cc1cccnc1N1CCN(C(=O)c2cccc3c2C(=O)c2ccc(Cl)cc2S3(=O)=O)CC1	nt	nt	78*	nt	nt
CSc1nc(=S)n(-c2cc(C)ccc2C)c(C)c1C(C)=O	nt	nt	-5	nt	2
COCCNC(=O)C1(C)CCCN(C(=O)c2ccc3c(c2)CCO3)C1 (stereo not drawn)	nt	nt	-21	nt	nt
CC(C)C/C(O)=C/c1nc2cc(Cl)ccc2oc1=O	-3	30	15	1	6
O=[N+]([O-])/C=C/c1c(OCc2ccccc2)ccc2ccccc12	-4	-17	60*	1	4
O=C(N/N=C/c1ccccn1)c1ccc(N/N=C/c2ccccn2)cc1	72*	44	-1	0.3	1
COC(=O)c1ccc(NC(=O)c2ccc3c(c2)OCO3)cc1	13	-2	8	0.9	0
Cc1nnc(SC(C)C(=O)Nc2c(C)n(C)n(-c3ccccc3)c2=O)n1N (stereo not drawn)	2	12	-3	1	-2
Cc1ccc(C(=O)NCCN2C3=NC[C@H](C(C)C)N3C[C@H]2Cc2ccc(O)cc2)cc1Br	-10	11	-1	1.1	1
CCc1ccc(N(CC(=O)Nc2ccccc2C(=O)N2CCCC2)S(C)(=O)=O)cc1	nt	nt	7	nt	3
O=C(Nc1nnc(-c2cc(Cl)ccc2Cl)o1)c1ccco1	nt	nt	52*	nt	nt
Cc1nn(-c2ccccc2)c(Cl)c1C(=O)NCC(=O)O	-6	10	-9	1.1	-1
CC(C)CC(N)c1csc(Nc2ccc(C(F)(F)F)cn2)n1 (stereo not drawn)	nt	nt	35	nt	nt
Nc1[nH]n2c(=O)cc(-c3ccccc3)nc2c1N=Nc1ccc(S(N)(=O)=O)cc1	24	6	11	0.8	0
Oc1ccc(-c2cn3ccccc3n2)cc1	nt	38	63*	nt	2
Nc1cccc(-c2nc3cc(S(=O)(=O)c4ccc5oc(-c6cccc(N)c6)nc5c4)ccc3o2)c1	-3	15	42	1	-8
CCCCN(C(=O)CC1OC(=O)c2ccccc21)c1c(N)n(CCCC)c(=O)[nH]c1=O (stereo not drawn)	nt	nt	6	nt	nt
Oc1c(CN2CCCCC2)cc(COCc2ccccc2)c2cccnc12	-1	15	56*	1	1
COc1cccc(OC)c1C(=O)NC(=S)Nc1ccc2c(c1)OCCO2	11	0	3	0.9	0
CCCC(=O)NC(c1ccccc1OC)c1ccc2cccnc2c1O (stereo not drawn)	-5	44	16	1	24*
SMILES	FLuc inhib CS	PPC-1+TRAIL kill	C8 TRAIL sens	FLuc act counter	HSP90 inh
Cc1cc(C)c(C#N)c(SCC(=O)Nc2ccccc2C)n1	-5	14	-4	1.1	2
CCCCc1ccc(NC(=O)c2ccc(N(C)S(C)(=O)=O)cc2)cc1	nt	17	53*	nt	1
Cc1cccnc1Nc1nc(-c2ccccn2)cs1	44	0	49*	0.6	10
COc1cccc(CNc2ncc(Br)cc2Br)c1O	8	-7	-6	0.9	-6
Cc1nnsc1C(=O)N/N=C/c1ccc2ccccc2c1O	-5	60*	17	1.1	2
Cc1ccn2cc(-c3cccc(NS(C)(=O)=O)c3)nc2c1	58*	32	27	0.4	-3
CCc1nc2ccc(C(=O)N(C)CCN(C)C)cn2c1N(C)Cc1cc2ccccc2s1	nt	nt	-25	nt	nt
CN1CCN(S(=O)C23CC4CC(CC(C4)C2)C3)CC1 (stereo not drawn)	-4	0	-1	1	-3
Cc1cccc(-n2ncc3c(NC(C)C)ncnc32)c1	63*	31	66*	0.4	-1
Cc1ccc(NC(=O)C(=O)NCc2ccc(/C=N/NC(=O)c3c(C)nc4ccccn34)o2)cc1	73*	24	37	0.3	-1
CN(Cc1ccccc1)S(=O)(=O)c1ccc2[nH]c(=O)ccc2c1	nt	nt	1	nt	2
COc1cc(/C=N/Nc2nc3ccccc3[nH]2)ccc1O	55*	4	7	0.5	-3
CC(=O)Nc1ccc(NC(=O)c2c(C)nc3ccccn23)cc1	-3	4	13	1	2
Brc1ccc(OCc2cn3ccccc3n2)cc1	77*	25	45	0.2	6
CCOC(=O)c1c(C)nc2c(c1-c1cc(OC)c(OC)c(OC)c1)C(=O)c1ccccc1-2	-5	8	66*	1	2
Cn1nc(C(C)(C)C)cc1N1C(=O)CCC1(C)C(=O)NC1CCCC1 (stereo not drawn)	nt	nt	1	nt	nt
O=C(Nc1ccc(Cl)cn1)c1ccc2ccccc2n1	24	8	29	0.8	-4
CC1CCc2sc(-c3n[nH]c(=S)o3)cc2C1 (stereo not drawn)	57*	32	17	0.4	1
Cc1ccc(/C=C/C(=O)c2ccccc2O)cc1	nt	1	2	nt	4
O=C(c1ccoc1)N1CCN(c2cc(-c3ccccc3)nc3cc(-c4ccc(Br)cc4)nn23)CC1	nt	nt	39	nt	nt
COc1cccc(CCN2C(=O)CCC3=C2CCC3=O)c1	nt	nt	-20	nt	nt
CSCC[C@H](NC(=O)[C@@H]1Cc2c([nH]c3ccccc23)C2c3ccccc3C(=O)N21)C(=O)NCC1CCCO1 (stereo partly drawn)	nt	nt	-13	nt	-5
O=c1c(Cc2c(F)cccc2Cl)c(O)ccn1CCCN1CCOCC1	-3	2	-5	1	-2
CN(Cc1cnc2nc(N)nc(N)c2n1)c1ccc(C(=O)NC(CCC(=O)O)C(=O)O)c2ccccc12 (stereo not drawn)	nt	nt	83*	nt	nt
Cc1ccc(CSc2ccc(-c3ccco3)nn2)cc1	55*	31	40	0.4	-1
Cc1cccc(/C(N)=N/OC(=O)C23CC4CC(CC(C4)C2)C3)c1	62*	10	0	0.4	4
CCOC(=O)CNC(=O)c1sc(NC(=O)c2ccccc2)nc1C	-1	22	-2	1	13
